Measurements from different studies.
Lines come from different studies, so protocols differ.
Target: Beta-2 adrenergic receptor (ADRB2, Homo sapiens, UniProt P07550)
Concentration: 10 µM

| SMILES | test | inhibition |
| --- | --- | --- |
| Ic1cccc2cnccc12 | ligand displacement, radioligand | 0% |
| CCN(CC)c1ccc(C2Nc3ccc(C(=O)c4ccccc4)cc3NC3=C2C(=O)CC(C)(C)C3)cc1 (stereo not shown) | ligand displacement, radioligand | 1% |
| Oc1cccc(Nc2nc(-c3ccc(F)cc3F)cs2)c1 | cell-free assay | 4% |
| CCCNc1nc2ccccc2n1Cc1ccc(Cl)cc1 | ligand displacement | -10.2% |
| CN1CCN(c2ccnc(NCCc3ccccc3)n2)CC1 | ligand displacement | -3.49% |
| O=C(Nc1ccc(S(=O)(=O)N2CCC(Cl)CC2)cc1)c1ccc([N+](=O)[O-])o1 | ligand displacement, radioligand | 17% |
| O=C1N=C(N2CCCCN2)S/C1=C\c1ccc(F)cc1O | ligand displacement, radioligand | < 10% |
| CC(=O)N1CCC(c2ccc(C(=O)NC3=NCCN3)cc2C(F)(F)F)CC1 | ligand displacement | -14.2% |
| O=C(c1ccc(F)cc1)N(Cc1ccccc1)C1CCCCC1 | cell-free assay | 7% |
| N#Cc1cc(Cn2c(N3CCCC3)nc3ccccc32)ccc1F | ligand displacement | 0% |
